Activity calls are given as the source filed them. No cut-off for these calls is given here.
Experiments:
[1] = target: Mast/stem cell growth factor receptor Kit (Homo sapiens) (UniProt P10721); assay: Inhibition of cKIT in human GISTT1 cells assessed as suppression of AKT phosphorylation at S473 up to 10 uM after 2 hrs by Western blot analysis; format: cell-based
[2] = target: Platelet-derived growth factor receptor alpha (Homo sapiens) (UniProt P16234); assay: Inhibition of PDGFRalpha phosphorylation at Y849 in human GISTT1 cells up to 10 uM after 2 hrs by Western blot analysis; format: cell-based
Sequence of Platelet-derived growth factor receptor alpha (Homo sapiens) (P16234 whole entry): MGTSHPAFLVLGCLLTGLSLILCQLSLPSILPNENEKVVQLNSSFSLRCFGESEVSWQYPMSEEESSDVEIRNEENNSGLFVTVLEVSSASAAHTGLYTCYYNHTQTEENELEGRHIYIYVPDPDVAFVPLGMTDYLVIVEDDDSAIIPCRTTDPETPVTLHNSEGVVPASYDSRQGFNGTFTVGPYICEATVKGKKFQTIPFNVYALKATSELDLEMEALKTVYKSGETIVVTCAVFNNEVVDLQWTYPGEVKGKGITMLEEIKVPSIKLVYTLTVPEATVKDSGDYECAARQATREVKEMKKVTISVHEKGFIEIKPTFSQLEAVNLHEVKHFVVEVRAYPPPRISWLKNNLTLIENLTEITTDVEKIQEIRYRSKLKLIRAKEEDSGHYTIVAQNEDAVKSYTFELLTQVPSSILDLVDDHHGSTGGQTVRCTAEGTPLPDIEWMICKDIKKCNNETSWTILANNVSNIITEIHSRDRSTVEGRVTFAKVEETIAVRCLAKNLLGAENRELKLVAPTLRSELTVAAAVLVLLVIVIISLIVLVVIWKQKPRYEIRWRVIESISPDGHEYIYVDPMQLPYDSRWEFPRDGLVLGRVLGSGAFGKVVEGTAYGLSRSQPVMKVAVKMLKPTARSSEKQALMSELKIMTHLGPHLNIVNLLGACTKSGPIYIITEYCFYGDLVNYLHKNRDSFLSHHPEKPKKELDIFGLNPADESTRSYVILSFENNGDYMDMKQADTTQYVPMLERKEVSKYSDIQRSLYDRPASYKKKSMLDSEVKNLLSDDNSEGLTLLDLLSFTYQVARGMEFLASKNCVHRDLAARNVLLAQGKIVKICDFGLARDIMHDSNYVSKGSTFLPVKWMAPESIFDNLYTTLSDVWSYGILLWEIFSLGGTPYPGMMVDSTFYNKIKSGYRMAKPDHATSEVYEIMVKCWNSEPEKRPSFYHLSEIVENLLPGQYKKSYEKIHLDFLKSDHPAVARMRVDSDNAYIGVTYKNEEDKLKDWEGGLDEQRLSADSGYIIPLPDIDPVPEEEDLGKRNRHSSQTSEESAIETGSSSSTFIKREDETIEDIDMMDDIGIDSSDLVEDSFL
Method in brief: (§1)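 Cells were washed in cold PBS, lysed in RIPA and immunoblotted for phospho and total proteins, including pPDGFRα Y849/PDGFRβ Y857 and β-actin.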

[3] = target: Mast/stem cell growth factor receptor Kit (Homo sapiens) (UniProt P10721); assay: Inhibition of cKIT in human GISTT1 cells assessed as suppression of STAT5 phosphorylation at Y694 up to 10 uM after 2 hrs by Western blot analysis; format: cell-based
[4] = target: Mast/stem cell growth factor receptor Kit (Homo sapiens) (UniProt P10721); assay: Inhibition of cKIT in human GIST882 cells assessed as suppression of S6K phosphorylation at T389 up to 10 uM after 2 hrs by Western blot analysis; format: cell-based
[5] = target: Mast/stem cell growth factor receptor Kit (Homo sapiens) (UniProt P10721); assay: Inhibition of cKIT autophosphorylation at Y719 in human GIST48B cells up to 10 uM after 2 hrs by Western blot analysis; format: cell-based
[6] = target: Mast/stem cell growth factor receptor Kit (Homo sapiens) (UniProt P10721); assay: Inhibition of cKIT in human GIST48B cells assessed as suppression of ERK phosphorylation at T202/Y204 up to 10 uM after 2 hrs by Western blot analysis; format: cell-based
[7] = target: Mast/stem cell growth factor receptor Kit (Homo sapiens) (UniProt P10721); assay: Inhibition of cKIT in human GIST48B cells assessed as suppression of STAT5 phosphorylation at Y694 up to 10 uM after 2 hrs by Western blot analysis; format: cell-based
[8] = target: Platelet-derived growth factor receptor alpha (Homo sapiens) (UniProt P16234); assay: Inhibition of PDGFRalpha phosphorylation at Y849 in human GIST882 cells up to 10 uM after 2 hrs by Western blot analysis; format: cell-based; method in brief: as §1
GIST882 = assay: Induction of apoptosis in human GIST882 cells assessed as PARP cleavage up to 3 uM after 72 hrs by Western blot analysis; format: functional, cell-based
GIST48B = assay: Induction of apoptosis in human GIST48B cells assessed as caspase 3 cleavage up to 3 uM after 72 hrs by Western blot analysis; format: functional, cell-based
[9] = Cell cycle arrest in human GIST882 cells at 0.3 to 3 uM after 48 hrs by propidium iodide/RNase staining based flow cytometric analysis; format: functional
Method in brief: (§2)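 Cells were then fixed in 70% cold ethanol at −20 °C overnight, stained with PI/RNase buffer and analysed by flow cytometry.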

[10] = Cell cycle arrest in human GIST48B cells at 0.3 to 3 uM after 24 hrs by propidium iodide/RNase staining based flow cytometric analysis; format: functional; method in brief: as §2
[11] = AUC(0 to t) in Sprague-Dawley rat plasma at 1 mg/kg, iv; format: ADME, organism-based
Method in brief: (§3)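 Male Sprague-Dawley rats, 8 weeks old, fasted overnight, dosed iv or orally. Formulation was 5% DMSO/40% PEG400/55% saline at 1 mg/mL. Blood (~0.2 mL) was drawn from the jugular vein into heparin. Sampling: iv at 1 min to 8 h; oral at 5 min to 24 h. Plasma was separated by centrifugation at 2−8 °C and stored at −80 °C.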

[12] = AUC(0 to infinity) in Sprague-Dawley rat plasma at 10 mg/kg, po; format: ADME, organism-based; parameters: dose 10 mg/kg, time infinity, route oral; method in brief: as §3
[13] = Half life in Sprague-Dawley rat plasma at 10 mg/kg, po; format: ADME, organism-based; method in brief: as §3
[14] = Apparent clearance in Sprague-Dawley rat plasma at 10 mg/kg, po; format: ADME, organism-based; details: read-out: CL(app) (converted); method in brief: as §3
[15] = Cmax in Sprague-Dawley rat plasma at 10 mg/kg, po; format: ADME, organism-based; parameters: dose 10 mg/kg, route oral; method in brief: as §3
[16] = Antitumor activity against human GISTT1 cells xenografted in nu/nu mouse assessed as tumor growth inhibition at 100 mg/kg/day administered through oral gavage after 21 days; format: functional; details: 504 h, read-out: TGI
Method in brief: (§4)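 Female nu/nu mice, 6 weeks old, received 5 × 10⁶ GIST-T1 cells in PBS/Matrigel (1:1) subcutaneously in the right flank. At 100−200 mm³, six mice per group were dosed daily by oral gavage at 25, 50 or 100 mg/kg/d in 0.5% methylcellulose/0.4% Tween80, or vehicle. Tumor volume was taken as (W²×L)/2, with body weight and tumor measured daily. Tumors were stained for Ki67 (IHC, 1:50 antibody) and by TUNEL.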

GISTT1 = assay: Induction of apoptosis in human GISTT1 cells xenografted in nu/nu mouse at 25 to 100 mg/kg/day administered through oral gavage after 21 days by tunel assay; format: functional, organism-based; method in brief: as §4
[17] = target: Epithelial discoidin domain-containing receptor 1 (Homo sapiens, UniProt Q08345); assay: Inhibition of human wild type partial length DDR1 expressed in bacterial expression system assessed as residual activity at 1 uM by KinomeScan method
Sequence of Epithelial discoidin domain-containing receptor 1 (Q08345 whole entry, the tested form may be a part): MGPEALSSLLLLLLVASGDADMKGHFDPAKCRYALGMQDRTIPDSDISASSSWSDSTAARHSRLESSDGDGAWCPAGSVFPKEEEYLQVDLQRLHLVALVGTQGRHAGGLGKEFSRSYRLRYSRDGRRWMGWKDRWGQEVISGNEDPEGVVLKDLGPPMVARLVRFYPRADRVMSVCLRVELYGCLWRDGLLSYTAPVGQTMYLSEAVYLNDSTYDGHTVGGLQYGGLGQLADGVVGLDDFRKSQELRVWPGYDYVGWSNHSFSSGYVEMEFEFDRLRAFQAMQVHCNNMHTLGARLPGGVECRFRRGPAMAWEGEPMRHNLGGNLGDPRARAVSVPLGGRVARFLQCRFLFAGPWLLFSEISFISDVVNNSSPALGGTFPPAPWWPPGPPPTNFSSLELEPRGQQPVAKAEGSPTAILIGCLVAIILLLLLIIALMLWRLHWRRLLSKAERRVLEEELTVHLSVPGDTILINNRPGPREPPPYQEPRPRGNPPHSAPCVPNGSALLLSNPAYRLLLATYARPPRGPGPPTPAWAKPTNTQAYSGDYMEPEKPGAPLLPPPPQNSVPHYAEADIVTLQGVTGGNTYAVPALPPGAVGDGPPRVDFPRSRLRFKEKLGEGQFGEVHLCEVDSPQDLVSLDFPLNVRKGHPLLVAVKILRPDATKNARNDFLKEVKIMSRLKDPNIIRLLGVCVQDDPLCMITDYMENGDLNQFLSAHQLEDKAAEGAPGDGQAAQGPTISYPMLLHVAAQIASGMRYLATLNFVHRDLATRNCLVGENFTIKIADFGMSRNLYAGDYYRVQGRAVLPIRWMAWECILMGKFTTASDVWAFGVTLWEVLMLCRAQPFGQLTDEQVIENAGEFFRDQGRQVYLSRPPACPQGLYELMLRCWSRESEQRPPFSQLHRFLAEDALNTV
Method in brief: (§5)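 KinomeScan competitive binding panel of 468 kinases and mutants, compound tested at 1 μM; read-out is percent activity remaining (binding relative to control).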

[18] = target: Mast/stem cell growth factor receptor Kit (Homo sapiens) (UniProt P10721); assay: Inhibition of human wild type partial length cKIT expressed in bacterial expression system assessed as residual activity at 1 uM by KinomeScan method; method in brief: as §5
[19] = target: Mast/stem cell growth factor receptor Kit (Homo sapiens) (UniProt P10721); assay: Inhibition of Tel-fused cKIT (unknown origin) transfected in mouse BAF3 cells assessed as decrease in cell proliferation after 72 hrs by celltiter-glo/CCK8 assay; format: cell-based
Method in brief: (§6)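 Cells were seeded at 1 to 3 × 10⁴ cells/mL with serial compound concentrations and incubated 72 h at 37 °C, 5% CO₂. Viability was read by CellTiter-Glo luminescence or CCK-8 absorbance (450/655 nm). GI50 values are from triplicate testing. GIST-T1 and CHO were grown in DMEM/10% FBS; GIST-882, GIST-48B and MV4-11 in IMDM/10% FBS; other lines in RPMI 1640/10% FBS.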

[20] = test system: Mast/stem cell growth factor receptor Kit (Homo sapiens), P10721 [V559D,V654A]; assay: Inhibition of Tel-fused cKIT V559D/V654A double mutant (unknown origin) transfected in mouse BAF3 cells assessed as decrease in cell proliferation after 72 hrs by celltiter-glo/CCK8 assay; format: cell-based
Sequence of Mast/stem cell growth factor receptor Kit (Homo sapiens), P10721 [V559D,V654A] (P10721 whole entry V559D/V654A, the tested form may be a part): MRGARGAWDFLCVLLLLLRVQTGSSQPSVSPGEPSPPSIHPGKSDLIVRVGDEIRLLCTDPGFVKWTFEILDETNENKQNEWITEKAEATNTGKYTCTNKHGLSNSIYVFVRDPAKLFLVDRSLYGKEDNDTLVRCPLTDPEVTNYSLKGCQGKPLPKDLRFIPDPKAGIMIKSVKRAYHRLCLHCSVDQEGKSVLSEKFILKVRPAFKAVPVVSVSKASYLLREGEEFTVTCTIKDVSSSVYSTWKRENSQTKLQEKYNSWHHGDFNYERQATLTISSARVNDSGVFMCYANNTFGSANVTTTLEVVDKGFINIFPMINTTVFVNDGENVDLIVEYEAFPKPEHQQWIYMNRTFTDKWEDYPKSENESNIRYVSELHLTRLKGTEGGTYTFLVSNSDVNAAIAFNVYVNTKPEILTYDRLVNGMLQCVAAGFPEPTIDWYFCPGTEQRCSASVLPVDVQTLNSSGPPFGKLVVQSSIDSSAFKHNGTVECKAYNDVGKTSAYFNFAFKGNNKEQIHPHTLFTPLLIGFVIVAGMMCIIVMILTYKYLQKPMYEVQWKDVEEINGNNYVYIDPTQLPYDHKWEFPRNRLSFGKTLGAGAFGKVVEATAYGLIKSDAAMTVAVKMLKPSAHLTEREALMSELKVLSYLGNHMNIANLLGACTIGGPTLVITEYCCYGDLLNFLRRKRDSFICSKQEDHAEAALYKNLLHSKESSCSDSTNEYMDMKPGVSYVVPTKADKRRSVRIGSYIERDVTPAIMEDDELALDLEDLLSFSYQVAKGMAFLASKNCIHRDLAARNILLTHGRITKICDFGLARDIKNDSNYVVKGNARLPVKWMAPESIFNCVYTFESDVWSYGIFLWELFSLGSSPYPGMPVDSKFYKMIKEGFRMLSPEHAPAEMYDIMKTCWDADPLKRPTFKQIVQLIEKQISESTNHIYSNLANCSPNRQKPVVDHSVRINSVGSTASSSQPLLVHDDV
Method in brief: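 Stable BaF3 lines made by retroviral transduction with mutagenized TEL-KIT MSCV vectors, puromycin selection 48 h, then gradual IL-3 withdrawal until IL-3-independent; grown in RPMI 1640 with 10% FBS. Cells at 1 to 3 × 10⁴ cells/mL exposed to a concentration series for 72 h; viability read by CellTiter-Glo luminescence or CCK-8 absorbance (450/655 nm); GI50 from triplicate testing.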

[21] = Antiproliferative activity against human HL60 cells assessed as reduction in cell viability after 72 hrs by celltiter-glo/CCK8 assay; format: functional; details: HL-60, 72 h; method in brief: as §6
[22] = Antiproliferative activity against human Rec1 cells assessed as reduction in cell viability after 72 hrs by celltiter-glo/CCK8 assay; format: functional; details: Rec1, 72 h; method in brief: as §6
[23] = Antiproliferative activity against CHO cells assessed as reduction in cell viability after 72 hrs by celltiter-glo/CCK8 assay; format: cell-based, Cricetulus griseus; details: chinese hamster; method in brief: as §6
[24] = target: Mast/stem cell growth factor receptor Kit (Homo sapiens) (UniProt P10721); assay: Inhibition of cKIT autophosphorylation at Y719 in human GISTT1 cells up to 10 uM after 2 hrs by Western blot analysis; format: cell-based
[25] = target: Mast/stem cell growth factor receptor Kit (Homo sapiens) (UniProt P10721); assay: Inhibition of cKIT autophosphorylation at Y719 in human GIST882 cells up to 10 uM after 2 hrs by Western blot analysis; format: cell-based

Sequence of Mast/stem cell growth factor receptor Kit (Homo sapiens) (P10721 whole entry, the tested form may be a part): as the sequence (P10721 whole entry V559D/V654A, the tested form may be a part) above, with D559V, A654V counted along it

For `Cc1ccc(NC(=O)c2cccc(C(F)(F)F)c2)cc1OC1CCN(C(=O)c2ccncc2)CC1`, which inhibition [1] is on record?
The inhibition was “Active”.

And the inhibition [2]?
Its inhibition is “Active”.

What about the inhibition [3] of the same molecule?
Its inhibition is “Active”.

And the inhibition [4]?
The inhibition was “Active”.

And the inhibition [5]?
Its inhibition is “Active”.

And the inhibition [6]?
The inhibition was “inactive”.

What about the inhibition [7] of the same molecule?
Its inhibition is “Active”.

And the inhibition [8]?
Its inhibition is “Active”.

What about the Activity (GIST882) of the same molecule?
Its Activity is “Active”.

What about the Activity (GIST48B) of the same molecule?
The Activity was “inactive”.

What about the Activity [9] of the same molecule?
The Activity was “Active”.

What about the Activity [10] of the same molecule?
The Activity was “inactive”.

And the AUC(0-t) [11]?
Its AUC(0-t) is 198 ng·h/mL.

And the AUC(0-inf) [12]?
The AUC(0-inf) was 780 ng·h/mL.

And the half-life [13]?
The half-life was 4.11 h.

And the CL/F [14]?
Its CL/F is 215 mL/min/kg.

What about the Cmax [15] of the same molecule?
Its Cmax is 125 ng/mL.

What about the inhibition in vivo at 100 mg/kg/day [16] of the same molecule?
Its inhibition in vivo at 100 mg/kg/day is 49%.

And the Activity (GISTT1)?
The Activity was “Active”.

And the Activity [17]?
Its Activity is 0.15%.

And the Activity [18]?
The Activity was 0.45%.

And the GI50 [19]?
The GI50 was 190 nM.

What about the GI50 [20] of the same molecule?
Its GI50 is 1050 nM.

And the GI50 [21]?
The GI50 was over 10000 nM.

What about the GI50 [22] of the same molecule?
Its GI50 is over 10000 nM.

What about the GI50 at 72 h [23] of the same molecule?
The GI50 at 72 h was over 10000 nM.

And the inhibition [24]?
Its inhibition is “Active”.

What about the inhibition [25] of the same molecule?
Its inhibition is “Active”.

Source: ChEMBL document CHEMBL3808357, “Discovery of N-(3-((1-Isonicotinoylpiperidin-4-yl)oxy)-4-methylphenyl)-3-(trifluoromethyl)benzamide (CHMFL-KIT-110) as a Selective, Potent, and Orally Available Type II c-KIT Kinase Inhibitor for Gastrointestinal Stromal Tumors (GISTs)” (J Med Chem, 2016)
